{"source": "ChEMBL document CHEMBL1817575", "about": "“Extended targeting potential and improved synthesis of Microcin C analogs as antibacterials” (Bioorg Med Chem, 2011)", "key": {"Escherichia coli [1]": {"test_system": "Escherichia coli", "experiment": "Antibacterial activity against Escherichia coli Ara-Yej (BW39758) at <= 0.63 uM after 8 hrs", "assay_type": "functional, organism-based", "summary_of_the_method": "(§1)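 Overnight LB cultures were regrown in fresh LB, with or without 5 mM L-arabinose, to OD600 0.1. Compounds were serially titrated in 96-well plates in LB with or without 5 mM L-arabinose, and cells were added. Plates were incubated at 37 °C, and growth inhibition was read as OD600 after 8 h.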"}, "Escherichia coli [2]": {"test_system": "Escherichia coli", "experiment": "Antibacterial activity against yej or pepA,B,N-genes disrupted Escherichia coli after 8 hrs", "assay_type": "functional, organism-based", "summary_of_the_method": "as §1"}}, "note": "Activity calls are given as the source filed them. No cut-off for these calls is given here. Residues, ends and D or L forms follow the SMILES beside them. *: point of attachment. X7 = CC[C@H](C)[C@H](N*)C(=O)NS(=O)(=O)OC[C@H]1O[C@@H](n2cnc3c(N)ncnc32)[C@H](O)[C@@H]1O; NHTrityl = c1ccc(C(N*)(c2ccccc2)c2ccccc2)cc1; Pbf = Cc1c(C)c(S(=O)(=O)*)c(C)c2c1OC(C)(C)C2; tBu = CC(C)(C)*; For = O=C*", "data": [{"smiles": "CC[C@H](C)[C@H](NC(=O)[C@H](C)NC(=O)[C@H](CC(=O)NC(c1ccccc1)(c1ccccc1)c1ccccc1)NC(=O)CNC(=O)[C@@H](NC(=O)[C@H](CCCNC(=N)NS(=O)(=O)c1c(C)c(C)c2c(c1C)CC(C)(C)O2)NC(=O)[C@H](CCSC)NC=O)[C@@H](C)OC(C)(C)C)C(=O)NS(=O)(=O)OC[C@H]1O[C@@H](n2cnc3c(N)ncnc32)[C@H](O)[C@@H]1O", "note": "(For-MR(Pbf)T(tBu)GD(NHTrityl)A-X7)", "values": [{"measurement": "Activity", "setting": "Escherichia coli [1]", "result": "Active"}, {"measurement": "Activity", "setting": "Escherichia coli [2]", "result": "inactive"}]}]}
